Assay outcomes as filed in PubChem BioAssay.
Pf gamet viab: inhibitors of late stage P. falciparum gametocyte viability. inhibition, % at 10.9 µM. actives 0.065% (n = 150,000). P. falciparum stage V gametocytes, ATP luminescence, 24 h;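 active = inhibition above the mean plus 3 SD of compounds within the control limits, set per campaign, cut at about 38% in these data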
ROMK primary: human ROMK K+ channel modulation, primary screen | P48048 | Tet-inducible ROMK, thallium flux fluorescence; actives lie on both sides | B-score at 10 µM | actives 2% (n = 130,000) | AID 1918;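 active = signal ratio slope over the read window, or its plate-corrected B-score, at least 3 SD from the plate mean, either direction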;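 note: B-score of the F/F0 ratio slope over 7 to 12 s after thallium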
Target sequence (P48048 whole entry, looked up): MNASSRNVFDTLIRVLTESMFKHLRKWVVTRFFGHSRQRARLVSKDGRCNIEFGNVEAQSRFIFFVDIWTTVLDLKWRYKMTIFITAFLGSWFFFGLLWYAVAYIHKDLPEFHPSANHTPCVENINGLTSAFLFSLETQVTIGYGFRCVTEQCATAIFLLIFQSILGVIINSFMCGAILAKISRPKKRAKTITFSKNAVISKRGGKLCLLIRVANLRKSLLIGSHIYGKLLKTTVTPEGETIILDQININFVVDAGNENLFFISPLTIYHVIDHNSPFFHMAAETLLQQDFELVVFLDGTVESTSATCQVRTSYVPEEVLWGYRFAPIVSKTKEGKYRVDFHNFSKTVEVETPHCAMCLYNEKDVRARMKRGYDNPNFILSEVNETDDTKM
Calb biofilm kill: mixtures killing C. albicans biofilm. C. albicans biofilm persisters + clotrimazole, fluorescence viability; primary screen in compound mixtures of four per well. inhibition, % at 7.6 µM. actives 0.02% (n = 120,000). AID 1242;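 active = inhibition above 30.3% in the primary screen of four-compound pools, then above 30% when the compound was retested; inconclusive = passed the primary limit but could not be retested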;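 note: compounds exposed to preformed 24 h biofilms for 48 h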
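Incubation: 24 h biofilm formation, then 48 h compound exposure, 37 °C | Material: C. albicans biofilms | Buffer or medium: RPMI/MOPS medium, pH 7.0 | Measured by: 2-h Alamar Blue fluorescence, 535/590 nm excitation/emission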
ROMK retest: confirmation of human ROMK potassium channel modulators | shares compounds with ROMK primary | ROMK thallium flux, fluorescence ratio; hits give low values | normalized thallium flux (F/F0 slope) at 10 µM | actives 54% (n = 3,000);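 active = Flux at 10 µM at least 3 SD below or above vehicle control mean in one or both replicates; inconclusive = no clear call, values can overlap the other calls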
Hits are given with their value; n = inactive; u = inconclusive; x = no result shown. The sample as a whole holds a higher share of hits than the screen did.

SMILES | Pf gamet viab | ROMK primary | Calb biofilm kill | ROMK retest
CCOC(=O)C1CCN(c2ccc([N+](=O)[O-])c(C(C)=O)c2)CC1 | n | -3 | n | n
Cc1ccc(NC(=O)C2CCN(S(C)(=O)=O)CC2)cc1C | x | 1.6 | x | n
Cn1nc(C(F)(F)F)c(C#N)c1N1CCN(c2ccc(F)cc2)CC1 | x | n | x | x
Cc1ccc(C(C)C)cc1S(=O)(=O)Nc1cccnc1 | n | x | x | x
CCCN(CCC)C(=O)CSc1nc2c(sc(=S)n2-c2ccc(OCC)cc2)c(=O)[nH]1 | n | n | n | x
COC(=O)c1ccc(Oc2nc(C)cc(Oc3ccccc3)n2)cc1 | x | n | x | x
CCOC(=O)C1CCN(S(=O)(=O)c2ccccc2[N+](=O)[O-])CC1 | n | x | x | x
CSCCC(NS(=O)(=O)c1ccc(Cl)cc1)C(=O)OCC(=O)N1CCOCC1 (centres undefined) | x | 6.3 | x | n
CC(C)N1CSC(=S)N(Cc2ccccc2)C1 | x | n | n | x
CCNC(=S)N1CCc2ccccc2C1 | n | n | n | x
Cc1cc(C)nc(SCc2ccc(C(=O)N/N=C/c3ccncc3)cc2)n1 | n | n | n | x
COc1cc(OC)cc(C(=O)O/N=C(\N)c2ccccn2)c1 | n | x | n | x
O=C(NNC(=O)c1cccc(-n2cnnn2)c1)c1ccccc1 | x | n | n | x
CC1(C)CC(=O)C(N=Nc2cccc(S(=O)(=O)N3CCOCC3)c2)=C(O)C1 | n | x | n | x
CCOC(=O)c1[nH]cnc1C(=O)N1CCN(C(=O)OC(C)(C)C)CC1 | n | x | x | x
COc1ccc(NS(=O)(=O)c2ccc(S(=O)(=O)N3CCCC3)cc2)cc1Cl | n | n | x | x
NS(=O)(=O)c1ccc(NC(=O)COC(=O)CCc2ccccc2)cc1 | n | x | n | x
N=c1n(CCN2CCCC2)c2ccccc2n1CC(O)c1ccco1 (centres undefined) | n | x | x | x
COc1ccc(-c2cc(C(F)(F)F)nc(S(C)(=O)=O)n2)cc1 | x | -4.2 | x | 0.055
Cc1cc(C(=O)CN2C(=O)NC3(CCCc4ccccc43)C2=O)c(C)n1Cc1ccco1 (centres undefined) | x | n | x | x
CC(=O)c1ccc(N2CCN(C(=O)c3cc4c(s3)CCCC4)CC2)cc1 | n | n | n | x
COc1ccc(CNC(=O)COC(=O)c2cncc(Br)c2)cc1 | n | n | n | n
CC(C)(C)NC(=O)CN(C(=O)CSc1nnc(COc2ccccc2)o1)c1cccc(F)c1 | n | -2.7 | x | u
Cc1ccc(SCc2cc(=O)[nH]c(/N=C(\N)Nc3cccc4ccccc34)n2)cc1 | n | x | n | x
CCOc1ccccc1/C=N/NC(=O)CNC(=O)c1cccs1 | n | -2.1 | n | n
SMILES | Pf gamet viab | ROMK primary | Calb biofilm kill | ROMK retest
COc1ccc(NC(=O)c2cc(-c3ccccc3)on2)cc1 | n | x | x | x
CCCn1c(SCC(=O)N2CCCc3ccccc32)nc2c1c(=O)n(C)c(=O)n2C | n | x | x | x
O=C(CSc1nnc(COc2ccccc2)o1)c1ccccc1 | n | n | x | x
COc1ccccc1-c1c(NC(=O)c2ccco2)n(C)c2ccccc2c1=O | n | x | n | x
CCOC(=O)C1CCN(C(=O)NS(=O)(=O)c2ccc(C)cc2)CC1 | n | n | n | x
COc1ccc(-c2c(NC(=O)c3ccco3)n(C)c3ccccc3c2=O)cc1 | x | 3.7 | x | n
N#C/C(=C\c1c[nH]c2ccccc12)C(=O)Nc1ncc(Cc2ccc(Cl)cc2Cl)s1 | x | x | n | x
Cc1cc(C)c(S(=O)(=O)Nc2nnc(C(C)C)s2)c(C)c1 | n | x | x | x
CC(C)n1cc(C(=O)c2ccccc2O)cc(C#N)c1=O | n | n | n | x
COc1cccc(-c2cc(-c3cccnc3)nc(N)c2C#N)c1 | n | n | n | x
CCC1COCCS(=O)(=O)N1Cc1ccc(F)cc1 (centres undefined) | n | x | x | x
COc1ccc(CC(=O)NCC2CCCN(Cc3ccc(SC)cc3)C2)cc1 (centres undefined) | n | x | x | x
CC(C)(C)OC(=O)C[C@H]1C/C=C\C[C@H](CC(=O)NCCO)C(=O)NC[C@H](c2ccccc2)OC1=O | n | x | x | x
C/C(=N\NS(=O)(=O)c1ccccc1)c1cc(Cl)cc(Cl)c1O | n | n | n | x
NS(=O)(=O)c1ccc(CCN2C(=O)/C(=C\c3ccc(Cl)cc3)SC2=S)cc1 | x | n | n | x
Cc1[nH]n(-c2ccc(Br)cc2)c(=O)c1C=Nc1ccc(S(=O)(=O)Nc2nccs2)cc1 | n | x | n | n
CCCN(CCC)S(=O)(=O)c1ccc(Cl)c(OC)c1 | n | -16 | n | u
CS(=O)(=O)N(CC(=O)NCCSCc1cccc(Cl)c1)c1ccc(F)cc1 | n | x | x | x
N=C1/C(=C\c2ccc(OC(=O)c3ccco3)cc2)C(=O)N=C2SC=NN12 | x | n | n | x
COc1ccc(C(=O)NCc2c(CC(C)C)oc(C)c2C(=O)O)cc1 | x | x | x | n
O=[N+]([O-])c1ccc(S(=O)(=O)N2CCN(Cc3c[nH]c4ccccc34)CC2)cc1 | n | -2.7 | x | 0.056
COc1cc(/C=C2\C(=O)N(c3ccc(NC(C)=O)cc3)N=C2c2ccccc2)ccc1O | n | n | n | x
Cc1ccc(C(C(=O)NC2CCCC2)N(Cc2ccc3c(c2)OCO3)C(=O)c2snc(C(N)=O)c2N)cc1 (centres undefined) | n | x | n | x
CCOC(=O)N1C(=O)C2(CCCCC2)N(c2ccccc2Cl)C1=S | n | n | n | x
N#C/C(=C\c1ccccc1)C(=O)N(c1ccccn1)C1CCCCC1 | n | x | n | 0.0452
SMILES | Pf gamet viab | ROMK primary | Calb biofilm kill | ROMK retest
COc1cc(-c2cc(-c3ccc(O)cc3)nc(N)c2C#N)ccc1O | n | 4.2 | n | n
O=C(COc1cc(Cl)c(Cl)cc1Cl)N1CCN(c2ccccn2)CC1 | n | -3 | n | 0.066
CC(=O)c1ccc(NC(=S)NCCc2cccc(Cl)c2)cc1 | n | n | n | x
COC(=O)c1c(NC(=O)CSc2ncnc3c2cnn3-c2ccccc2Cl)sc2c1CCCC2 | x | n | n | x
Cc1cc(C)nc(SCc2ccc(C(=O)N/N=C/c3ccccn3)cc2)n1 | n | -13 | n | n
CCCCOC(=O)N/N=C/C=C/c1ccccc1 | n | n | n | x
O=C(OCC(O)COC(=O)c1cccnc1)c1cccnc1 | x | n | n | x
Cc1cc(C)n(CC(C)(O)c2ccccc2)n1 (centres undefined) | n | x | x | x
CN(Cc1ccccc1)C(=O)c1nc[nH]c1C(=O)N(C)Cc1ccccc1 | n | x | x | x
O=C(CN1CCCCC1)Nc1cccc(Oc2ccccc2)c1 | n | n | x | x
O=c1c(Cl)c(O)c2cccc3c4ccccc4n1c23 | n | n | n | n
CNc1cc(C)c(C#N)c2nc3ccccc3n12 | n | x | x | x
O=C(c1cccc(C(=O)N(c2ccccn2)C2CCCCC2)c1)N(c1ccccn1)C1CCCCC1 | n | n | n | x
COc1cccc(CNc2nnnn2C)c1 | n | x | x | x
O=C1OCC2=C1C(c1ccc(F)cc1)c1cc3c(cc1N2)OCCO3 (centres undefined) | x | n | n | x
Cc1ccc(CNC(=O)COC(=O)c2cncc(Br)c2)cc1 | x | n | n | x
O=C1CCC/C(=N/NC(=O)c2sc3ccccc3c2Cl)C1 | n | x | n | x
CCC(=O)NNC(=O)c1cc(COc2cc(Cl)cc(Cl)c2)on1 | n | n | n | x
Cc1cc(C)n(-c2ccc(C(=O)OCC(=O)Nc3ccc(S(=O)(=O)N4CCCCC4)cc3)cc2)n1 | x | 2 | x | n
Cc1ccc(C)c2c1N(Cc1ccccc1)C(=O)C21OCCO1 | n | x | x | x
COC(=O)C(CCSC)NS(=O)(=O)c1ccc(Cl)cc1 (centres undefined) | n | n | n | x
COc1ccc(S(=O)(=O)N2CCN(C)CC2)cc1C(=O)Nc1ccccc1 | n | x | x | x
